Columns and labels:
Assay type in all cases: cell-based
HEK293 [1] = experiment: Selectivity ratio of Ki for human 5-HT7 receptor expressed in HEK293 cells to Ki for human 5-HT1A receptor expressed in HEK293 cells
Procedure, shortened: (§1)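 Ratios computed from Ki values from radioligand displacement in HEK293 membranes stably expressing human receptors: [3H]-8-OH-DPAT for 5-HT1A (1 h, room temperature) and [3H]-5-CT for 5-HT7b (1 h, 37 °C), filtration read-out. Each compound in triplicate at 7-8 concentrations (10^-11–10^-4 M); Ki by Cheng-Prusoff.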

[2] = biological target: 5-hydroxytryptamine receptor 7 (Homo sapiens, UniProt P34969); experiment: Displacement of [3H]-5-CT from human 5-HT7 receptor expressed in HEK293 cells after 1 hr by beta-counting
Chain of 5-hydroxytryptamine receptor 7 (P34969 whole entry): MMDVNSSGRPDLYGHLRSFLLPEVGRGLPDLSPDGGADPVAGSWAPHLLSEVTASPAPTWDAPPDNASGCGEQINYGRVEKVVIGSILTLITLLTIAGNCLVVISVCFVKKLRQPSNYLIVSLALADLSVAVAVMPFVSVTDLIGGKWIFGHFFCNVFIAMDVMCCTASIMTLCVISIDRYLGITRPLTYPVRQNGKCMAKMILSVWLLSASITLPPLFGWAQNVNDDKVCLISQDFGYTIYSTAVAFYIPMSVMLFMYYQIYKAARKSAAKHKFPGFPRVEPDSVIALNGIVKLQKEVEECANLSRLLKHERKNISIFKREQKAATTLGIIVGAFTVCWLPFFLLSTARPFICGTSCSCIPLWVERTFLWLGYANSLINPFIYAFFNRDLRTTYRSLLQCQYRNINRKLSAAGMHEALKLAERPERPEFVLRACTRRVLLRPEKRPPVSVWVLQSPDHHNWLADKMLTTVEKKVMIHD

[3] = biological target: T1, 5-hydroxytryptamine receptor 1A (Homo sapiens, UniProt P08908); experiment: Displacement of [3H]-8-OH-DPAT from human 5-HT1A receptor expressed in HEK293 cells after 1 hr by beta-counting
T1 sequence (P08908 whole entry): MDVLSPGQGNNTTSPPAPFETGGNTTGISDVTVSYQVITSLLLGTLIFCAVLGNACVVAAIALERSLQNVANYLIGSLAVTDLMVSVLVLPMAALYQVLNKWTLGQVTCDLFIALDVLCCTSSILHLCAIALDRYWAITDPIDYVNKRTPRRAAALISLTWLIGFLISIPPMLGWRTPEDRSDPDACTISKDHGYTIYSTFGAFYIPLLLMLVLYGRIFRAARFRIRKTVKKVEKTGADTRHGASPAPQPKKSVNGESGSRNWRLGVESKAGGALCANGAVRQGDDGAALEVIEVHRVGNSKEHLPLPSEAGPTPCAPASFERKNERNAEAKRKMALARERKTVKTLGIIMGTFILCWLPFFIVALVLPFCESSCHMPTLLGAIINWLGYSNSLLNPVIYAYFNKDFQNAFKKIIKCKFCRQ
Procedure, shortened: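 Human 5-HT1A receptor stably expressed in HEK293 cells; pellet homogenized in 20 vol buffer (50 mM Tris-HCl, 0.1 mM EDTA, 4 mM MgCl2, 0.1% ascorbate, pargyline), spun twice 35,000 g 20 min 4 °C, 15 min 37 °C between spins. Displacement of [3H]-8-OH-DPAT (187 Ci/mmol), 1 h room temperature; filtration, filter-bound radioactivity. Triplicate at 7-8 concentrations (10^-11–10^-4 M); Ki via Cheng-Prusoff.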

HEK293 [4] = experiment: Selectivity ratio of Ki for human 5-HT1A receptor expressed in HEK293 cells to Ki for human 5-HT7 receptor expressed in HEK293 cells; procedure, shortened: as §1

Structure (SMILES) | Ratio Ki (HEK293 [1]) | Ki [2] [nM] | Ki [3] [nM] | Ratio Ki (HEK293 [4])
CSc1ccccc1N1CCN(CCCCC(=O)N2CCC[C@H]2C(N)=O)CC1 | 3 | 163 | 47 | < 1
NC(=O)[C@@H]1CCCN1C(=O)CCCCCN1CCN(c2ccccc2Cl)CC1 | 6 | 1310 | 232 | < 1
COc1ccccc1N1CCN(CCCCCC(=O)N2CCC[C@H]2C(N)=O)CC1 | 27 | 1200 | 44 | < 1
NC(=O)[C@@H]1Cc2ccccc2CN1C(=O)CCCCCN1CCN(c2ccccc2Cl)CC1 | 2 | 393 | 236 | < 1
COc1ccccc1N1CCN(CCCCC(=O)N2Cc3ccccc3C[C@H]2C(N)=O)CC1 | 5 | 551 | 107 | < 1
COc1ccccc1N1CCN(Cc2ccc(C(=O)N3CCC[C@H]3C(N)=O)cc2)CC1 | < 1 | 4150 | 6310 | 2
NC(=O)[C@@H]1Cc2ccccc2CN1C(=O)CCCCN1CCN(c2noc3ccccc23)CC1 | < 1 | 18 | 377 | 21
NC(=O)[C@@H]1Cc2ccccc2CN1C(=O)c1ccc(CN2CCN(c3cccc(Cl)c3Cl)CC2)cc1 | 6 | 1200 | 212 | < 1
NC(=O)[C@@H]1CCCN1C(=O)CCCCCN1CCN(c2ccc(F)cc2)CC1 | 2 | 1190 | 573 | < 1
CSc1ccccc1N1CCN(CCCCCCC(=O)N2Cc3ccccc3C[C@H]2C(N)=O)CC1 | 55 | 111 | 2 | < 1
NC(=O)[C@@H]1CCCN1C(=O)CCCCCCN1CCN(c2noc3ccccc23)CC1 | < 1 | 101 | 122 | 1
NC(=O)[C@@H]1CCCN1C(=O)CCCCN1CCN(c2noc3ccccc23)CC1 | < 1 | 108 | 2910 | 27
NC(=O)[C@@H]1Cc2ccccc2CN1C(=O)CCCCCN1CCN(c2ccccc2O)CC1 | 7 | 476 | 72 | < 1
NC(=O)[C@@H]1CCCN1C(=O)CCCCCN1CCN(c2cccc(Cl)c2Cl)CC1 | 45 | 179 | 4 | < 1
NC(=O)[C@@H]1Cc2ccccc2CN1C(=O)CCCCCN1CCN(c2cccc(Cl)c2)CC1 | 1 | 725 | 499 | < 1
CSc1ccccc1N1CCN(CCCCCC(=O)N2CCC[C@H]2C(N)=O)CC1 | 11 | 153 | 14 | < 1
CSc1ccccc1N1CCN(Cc2ccc(C(=O)N3CCC[C@H]3C(N)=O)cc2)CC1 | 2 | 567 | 313 | < 1
NC(=O)[C@@H]1Cc2ccccc2CN1C(=O)CCCCN1CCN(c2ccc(Cl)cc2)CC1 | 1 | 223 | 211 | < 1

Structure (SMILES) | Ratio Ki (HEK293 [1]) | Ki [2] [nM] | Ki [3] [nM] | Ratio Ki (HEK293 [4])
NC(=O)[C@@H]1CCCN1C(=O)CCCCCN1CCN(c2cccc(Cl)c2)CC1 | 13 | 478 | 38 | < 1
NC(=O)[C@@H]1CCCN1C(=O)CCCCCN1CCN(c2noc3ccccc23)CC1 | < 1 | 50 | 214 | 4
NC(=O)[C@@H]1Cc2ccccc2CN1C(=O)CCCCCCN1CCN(c2noc3ccccc23)CC1 | < 1 | 28 | 89 | 3
COc1ccccc1N1CCN(CCCCC(=O)N2CCC[C@H]2C(N)=O)CC1 | 3 | 634 | 214 | < 1
CSc1ccccc1N1CCN(CCCCCC(=O)NC2CCCc3ccccc32)CC1 (stereo unspecified) | – | 0.22 | – | –
CSc1ccccc1N1CCN(CCCCCC(=O)N2Cc3ccccc3C[C@H]2C(N)=O)CC1 | > 78 | 78 | < 1 | < 1
NC(=O)[C@@H]1CCCN1C(=O)CCCCCN1CCN(c2ccccc2F)CC1 | 22 | 3130 | 141 | < 1
CSc1ccccc1N1CCN(CCCCC(=O)N2Cc3ccccc3C[C@H]2C(N)=O)CC1 | 3 | 51 | 18 | < 1
COc1ccccc1N1CCN(CCCCCC(=O)N2Cc3ccccc3C[C@H]2C(N)=O)CC1 | 25 | 302 | 12 | < 1
NC(=O)[C@@H]1Cc2ccccc2CN1C(=O)CCCCCN1CCN(c2cccc(Cl)c2Cl)CC1 | 6 | 95 | 16 | < 1
CSc1ccccc1N1CCN(Cc2ccc(C(=O)N3Cc4ccccc4C[C@H]3C(N)=O)cc2)CC1 | 1 | 148 | 122 | < 1
NC(=O)[C@@H]1Cc2ccccc2CN1C(=O)CCCCN1CCN(c2ccc(F)cc2)CC1 | < 1 | 295 | 1910 | 6
NC(=O)[C@@H]1CCCN1C(=O)CCCCN1CCN(c2cccc(Cl)c2Cl)CC1 | < 1 | 113 | 83 | < 1
NC(=O)[C@@H]1CCCN1C(=O)CCCCN1CCN(c2ccccc2O)CC1 | 36 | 1870 | 52 | < 1
CSc1ccccc1N1CCN(CCCCCCC(=O)N2CCC[C@H]2C(N)=O)CC1 | 21 | 495 | 23 | < 1
NC(=O)[C@@H]1Cc2ccccc2CN1C(=O)CCCCCN1CCN(c2noc3ccccc23)CC1 | < 1 | 22 | 230 | 10
COc1ccccc1N1CCN(Cc2ccc(C(=O)N3Cc4ccccc4C[C@H]3C(N)=O)cc2)CC1 | 7 | 579 | 77 | < 1
NC(=O)[C@@H]1Cc2ccccc2CN1C(=O)CCCCCN1CCN(c2ccc(F)cc2)CC1 | < 1 | 107 | 643 | 6

Source: ChEMBL document CHEMBL3232956, “Solid-supported synthesis, molecular modeling, and biological activity of long-chain arylpiperazine derivatives with cyclic amino acid amide fragments as 5-HT(7) and 5-HT(1A) receptor ligands” (Eur J Med Chem, 2014)
